# Results taken from ChEMBL document CHEMBL1145946, “Novel lavendamycin analogues as potent HIV-reverse transcriptase inhibitors: synthesis and evaluation of anti-reverse transcriptase activity of amide and ester analogues of lavendamycin” (J Med Chem, 2003).
# Experiments:
# [1] = tested on: H9; assay: Cellular cytotoxicity against human lymphocytic cell lines H-9.; format: functional
# In short: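 H-9 and CCRF-CEM human lymphocytic lines subcultured in complete RPMI 1640 with 10% FCS, without ConA or β-mercaptoethanol, at 6.25 × 10^5 and 2 × 10^6 cells/mL. Triplicate wells given a range of analogue concentrations at 37 °C, 5% CO2 for 48 h, then MTT 4-6 h, read at 600 nm. CC50 by linear interpolation versus untreated cells; data from both lines pooled.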
# [2] = species on record: Mus musculus; assay: Cellular cytotoxicity in normal mouse spleen stimulated with concanavalin A; format: functional
# In short: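 Normal murine spleen cells at 2.5 × 10^6 or 5 × 10^6 cells/mL in complete RPMI 1640 with 10% FCS, stimulated with ConA 2.5 µg/mL. Analogue range added in triplicate, incubated 48 h at 37 °C, 5% CO2. MTT then added for 4-6 h, formazan dissolved in acidified 2-propanol, OD at 600 nm. CC50 by linear interpolation against untreated controls.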
# [3] = target: Human immunodeficiency virus type 1 reverse transcriptase (Human immunodeficiency virus 1, UniProt Q72547); assay: Inhibitory activity against HIV-reverse transcriptase (HIV-RT)
IC50 [3] [µM],SMILES,CC50 [1] [µM],CC50 [2] [µM]
15.1,COC(=O)c1[nH]c(-c2ccc3c(n2)C(=O)C(NC(C)=O)=CC3=O)c2nc3ccccc3c-2c1C,31,62
13.3,CC(=O)NC1=CC(=O)c2ccc(-c3[nH]c(C(=O)O)cc4c5ccccc5nc3-4)nc2C1=O,81,47
3,CC(=O)NC1=CC(=O)c2ccc(-c3[nH]c(C(=O)OCCOP(=O)(O)O)cc4c5ccccc5nc3-4)nc2C1=O,27,29
12.7,CC(=O)NC1=CC(=O)c2ccc(-c3[nH]c(C(N)=O)cc4c5ccccc5nc3-4)nc2C1=O,95,50

SMILES,IC50 [3] [µM],CC50 [1] [µM],CC50 [2] [µM]
CCCCOC(=O)c1cc2c([nH]c3ccccc32)c(-c2ccc3c(n2)C(=O)C(NC(=O)CCC)=CC3=O)n1 [LAV12],5.8,50,81
